# “And” between values parts separate entries of the source, which are not always exact repeats. Equal entries are not always repeated.
# How the values were obtained:
# [1] = target: T1, Polyunsaturated fatty acid 5-lipoxygenase (Homo sapiens, UniProt P09917); experiment: In vitro 5-lipoxygenase inhibitory activity against calcium ionophore (A23187) induced LTB4 formation in human whole blood; format: functional, tissue-based
# T1 sequence (P09917 whole entry): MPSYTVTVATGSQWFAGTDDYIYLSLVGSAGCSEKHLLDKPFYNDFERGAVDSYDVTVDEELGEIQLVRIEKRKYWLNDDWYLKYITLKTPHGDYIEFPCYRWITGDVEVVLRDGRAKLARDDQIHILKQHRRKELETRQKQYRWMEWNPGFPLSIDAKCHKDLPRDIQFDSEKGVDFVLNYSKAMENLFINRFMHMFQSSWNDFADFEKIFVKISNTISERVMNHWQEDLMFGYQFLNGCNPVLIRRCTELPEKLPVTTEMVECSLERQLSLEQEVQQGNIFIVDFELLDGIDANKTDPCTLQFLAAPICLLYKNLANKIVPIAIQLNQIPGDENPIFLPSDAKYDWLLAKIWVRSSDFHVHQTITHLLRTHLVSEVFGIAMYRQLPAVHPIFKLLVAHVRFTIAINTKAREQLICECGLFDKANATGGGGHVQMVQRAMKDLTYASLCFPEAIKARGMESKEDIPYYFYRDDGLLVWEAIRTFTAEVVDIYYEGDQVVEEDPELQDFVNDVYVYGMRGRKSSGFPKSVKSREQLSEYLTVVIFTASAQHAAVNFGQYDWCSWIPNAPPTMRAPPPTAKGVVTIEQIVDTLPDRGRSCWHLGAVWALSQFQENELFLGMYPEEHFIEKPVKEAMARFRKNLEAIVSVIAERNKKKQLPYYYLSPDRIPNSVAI
# [2] = target: T2, Polyunsaturated fatty acid 5-lipoxygenase (Rattus norvegicus, UniProt P12527); experiment: In vitro 5-lipoxygenase inhibitory activity against calcium ionophore (A23187) induced LTB4 formation in rat polymorphonuclear leukocytes; format: functional, cell-based
# T2 sequence (P12527 whole entry): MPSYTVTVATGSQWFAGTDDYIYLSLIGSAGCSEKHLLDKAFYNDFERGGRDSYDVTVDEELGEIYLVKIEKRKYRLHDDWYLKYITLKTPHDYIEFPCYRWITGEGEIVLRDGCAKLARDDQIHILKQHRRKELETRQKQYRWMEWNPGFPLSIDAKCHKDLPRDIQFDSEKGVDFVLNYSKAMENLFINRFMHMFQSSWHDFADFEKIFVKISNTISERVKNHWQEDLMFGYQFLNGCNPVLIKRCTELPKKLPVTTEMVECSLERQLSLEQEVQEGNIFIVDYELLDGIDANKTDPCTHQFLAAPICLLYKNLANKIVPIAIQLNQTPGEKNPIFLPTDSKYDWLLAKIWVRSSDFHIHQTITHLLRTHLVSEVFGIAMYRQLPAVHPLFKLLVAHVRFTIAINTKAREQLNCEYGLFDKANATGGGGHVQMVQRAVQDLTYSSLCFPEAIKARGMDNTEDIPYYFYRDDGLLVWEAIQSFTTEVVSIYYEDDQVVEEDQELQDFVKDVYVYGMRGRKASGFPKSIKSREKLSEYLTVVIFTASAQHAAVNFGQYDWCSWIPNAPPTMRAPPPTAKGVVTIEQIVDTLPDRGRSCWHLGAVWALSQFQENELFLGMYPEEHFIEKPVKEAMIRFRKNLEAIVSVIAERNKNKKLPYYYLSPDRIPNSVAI
# [3] = Cmax in cynomolgus monkey (PO dose); format: ADME, organism-based, Macaca fascicularis; set-up: route oral; conditions: in vivo
# Procedure, shortened: (§1)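 Cynomolgus monkeys (n=2) dosed orally, 113 or 112 µmol/kg, as suspension in 0.2% HPMC. Plasma from serial blood samples deproteinized with 2 volumes methanol, run on C18 reversed-phase HPLC (55% acetonitrile, 10 mM acetohydroxamic acid, 8 mM triethylamine acetate, pH 6.5), UV 260 nm against external calibration curve. Mean of two animals.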
# [4] = Cmax in rat (PO dose); format: ADME, organism-based; set-up: route oral; conditions: in vivo
# Procedure, shortened: (§2)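 Rats dosed by oral gavage at 200 µmol/kg. Tail-vein blood drawn at about 1 h intervals; plasma analysed by HPLC. Mean of data from two animals.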
# [5] = T1/2 in dog (PO dose); format: ADME, organism-based; conditions: in vivo
# Procedure, shortened: (§3)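 Dogs (n=2) given 113 or 112 µmol/kg orally. Blood sampled at various times; plasma deproteinized with methanol and quantified by reversed-phase C18 HPLC with UV detection at 260 nm, external calibration. Values are means of two animals.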
# [6] = T1/2 in cynomolgus monkey (PO dose); format: ADME, organism-based, Macaca fascicularis; conditions: in vivo; procedure, shortened: as §1
# [7] = Plasma Tmax in rat (PO dose); format: ADME, organism-based; procedure, shortened: as §2
# [8] = Tmax in dog (PO dose); format: ADME, organism-based, Canis lupus familiaris; conditions: in vivo; procedure, shortened: as §3
# [9] = Tmax in cynomolgus monkey (PO dose); format: ADME, organism-based, Macaca fascicularis; conditions: in vivo; procedure, shortened: as §1
# [10] = Tmax in rat (PO dose); format: ADME, organism-based; conditions: in vivo; procedure, shortened: as §2
# Cyclooxygenase [11] = target: T3, Cyclooxygenase (Homo sapiens, UniProt P35354+P23219); experiment: In vitro cyclooxygenase inhibitory activity at 100 uM against calcium ionophore (A23187) induced thromboxane formation in human whole blood; format: functional, tissue-based
# Procedure, shortened: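 Human whole blood challenged with calcium ionophore A23187; thromboxane measured by enzyme immunoassay as COX readout. Duplicate assays; percent inhibition at highest tested concentration.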
# [12] = target: Cyclooxygenase (Rattus norvegicus) (UniProt P35355+Q63921); experiment: In vitro cyclooxygenase inhibitory activity at 100 uM against calcium ionophore (A23187) induced thromboxane formation in rat polymorphonuclear leukocytes; format: functional, cell-based
# Procedure, shortened: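 Rat polymorphonuclear leukocytes stimulated with calcium ionophore A23187; thromboxane determined by enzyme immunoassay. Duplicate assays; percent inhibition reported at highest concentration tested.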
# Rattus norvegicus = experiment: In vivo inhibition of rat anaphylaxis leukotriene formation from peritoneal fluids, 1 hr after an oral dose of 200 uM/Kg; format: functional
# Procedure, shortened: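 Rats given 200 µmol/kg orally 1 h before antibody-antigen challenge inducing peritoneal leukotriene biosynthesis; LTE4 in peritoneal fluid measured. Mean of eight rats; percent inhibition versus control group mean; significance by one-way ANOVA with Tukey's multiple comparison.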
# Cmax in dog (PO dose) = conditions: in vivo
# [13] = target: Prostaglandin G/H synthase 1 (Ovis aries) (UniProt P05979); experiment: Compound at 100 uM was tested in vitro for inhibition of Prostaglandin G/H synthase sheep seminal vesicle
# [14] = target: T1, Polyunsaturated fatty acid 5-lipoxygenase; experiment: In vitro 5-lipoxygenase inhibitory activity against calcium ionophore (A23187) induced LTB4 formation in human whole blood.
# Cyclooxygenase [15] = target: T4, Cyclooxygenase (Rattus norvegicus, UniProt P35355+Q63921); experiment: In vitro cyclooxygenase inhibitory activity against calcium ionophore (A23187) induced thromboxane formation in rat polymorphonuclear leukocytes; format: functional, cell-based
# T4 sequence (P35355 whole entry): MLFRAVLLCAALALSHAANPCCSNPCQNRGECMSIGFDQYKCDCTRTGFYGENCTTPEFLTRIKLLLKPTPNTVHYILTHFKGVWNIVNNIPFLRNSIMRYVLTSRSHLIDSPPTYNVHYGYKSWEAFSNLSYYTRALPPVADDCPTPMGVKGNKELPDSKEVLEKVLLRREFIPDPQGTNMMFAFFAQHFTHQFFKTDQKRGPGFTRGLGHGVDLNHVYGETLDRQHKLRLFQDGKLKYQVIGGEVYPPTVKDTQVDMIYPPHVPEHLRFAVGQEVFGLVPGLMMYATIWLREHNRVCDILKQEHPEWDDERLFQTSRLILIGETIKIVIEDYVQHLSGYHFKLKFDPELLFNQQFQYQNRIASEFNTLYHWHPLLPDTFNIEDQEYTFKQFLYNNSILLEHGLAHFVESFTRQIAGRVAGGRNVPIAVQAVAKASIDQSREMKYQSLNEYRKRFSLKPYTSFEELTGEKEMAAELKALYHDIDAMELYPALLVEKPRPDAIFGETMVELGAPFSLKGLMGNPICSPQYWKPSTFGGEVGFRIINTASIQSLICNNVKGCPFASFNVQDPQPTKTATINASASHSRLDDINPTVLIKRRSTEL
# T4 sequence (Q63921 whole entry): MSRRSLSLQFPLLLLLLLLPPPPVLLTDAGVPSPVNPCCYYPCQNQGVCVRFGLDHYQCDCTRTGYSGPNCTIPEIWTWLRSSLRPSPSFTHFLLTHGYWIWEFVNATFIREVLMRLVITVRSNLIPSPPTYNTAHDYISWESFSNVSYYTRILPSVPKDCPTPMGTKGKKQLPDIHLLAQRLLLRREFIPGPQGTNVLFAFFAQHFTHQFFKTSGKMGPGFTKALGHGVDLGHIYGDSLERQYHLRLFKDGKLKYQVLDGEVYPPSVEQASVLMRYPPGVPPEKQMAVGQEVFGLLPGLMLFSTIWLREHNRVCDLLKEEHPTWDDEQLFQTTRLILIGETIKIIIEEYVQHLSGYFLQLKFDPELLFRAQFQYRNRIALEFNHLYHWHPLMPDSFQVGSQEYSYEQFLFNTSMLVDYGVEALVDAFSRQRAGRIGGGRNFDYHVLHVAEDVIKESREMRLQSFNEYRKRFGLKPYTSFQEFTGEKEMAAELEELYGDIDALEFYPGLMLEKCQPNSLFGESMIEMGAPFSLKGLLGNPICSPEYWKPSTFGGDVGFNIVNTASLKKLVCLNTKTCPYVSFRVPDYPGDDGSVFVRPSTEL
# Procedure, shortened: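 Rat polymorphonuclear leukocytes, intact cells, stimulated with calcium ionophore A23187. Thromboxane quantified by enzyme immunoassay. Duplicate assays.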
# Cyclooxygenase [16] = target: T3, Cyclooxygenase; experiment: In vitro cyclooxygenase inhibitory activity against calcium ionophore (A23187) induced thromboxane formation in human whole blood; format: functional, tissue-based
# Procedure, shortened: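 Human whole blood stimulated with calcium ionophore A23187. Thromboxane measured by enzyme immunoassay. Assays in duplicate.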
# [17] = target: Prostaglandin G/H synthase 1 (Ovis aries) (UniProt P05979); experiment: Compound was tested in vitro for inhibition of Prostaglandin G/H synthase sheep seminal vesicle
# Chain of Prostaglandin G/H synthase 1 (Ovis aries) (P05979 whole entry, looked up): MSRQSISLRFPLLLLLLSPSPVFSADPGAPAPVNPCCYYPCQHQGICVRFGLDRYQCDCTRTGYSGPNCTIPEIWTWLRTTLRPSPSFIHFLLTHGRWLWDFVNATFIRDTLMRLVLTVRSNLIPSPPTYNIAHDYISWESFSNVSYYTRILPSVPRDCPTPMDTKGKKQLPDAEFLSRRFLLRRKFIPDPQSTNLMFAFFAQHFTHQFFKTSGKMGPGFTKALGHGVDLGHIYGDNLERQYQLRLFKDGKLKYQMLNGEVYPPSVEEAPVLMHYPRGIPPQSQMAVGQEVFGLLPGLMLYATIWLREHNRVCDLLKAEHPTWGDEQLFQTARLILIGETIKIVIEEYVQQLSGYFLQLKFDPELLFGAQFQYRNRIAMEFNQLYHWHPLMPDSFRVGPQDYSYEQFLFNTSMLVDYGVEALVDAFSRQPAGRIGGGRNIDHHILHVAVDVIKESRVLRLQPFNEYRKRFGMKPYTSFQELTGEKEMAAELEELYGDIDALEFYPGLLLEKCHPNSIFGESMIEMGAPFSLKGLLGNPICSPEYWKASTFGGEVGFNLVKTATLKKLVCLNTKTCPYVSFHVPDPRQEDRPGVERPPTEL
IC50 [1],IC50 [2],Cmax [3],Cmax [4],half-life [5],half-life [6],Tmax [7],Tmax [8],Tmax [9],Tmax [10],inhibition (Cyclooxygenase [11]),inhibition [12],Cmax (Cmax in dog (PO dose)),inhibition [13],IC50 [14],IC50 (Cyclooxygenase [15]),IC50 (Cyclooxygenase [16]),IC50 [17],Structure (SMILES),ED50 (Rattus norvegicus)
5.8 µM,4.6 µM,74 µM,130 µM,0.8 h,1 h,1 h,0.3 h,2 h,1 h,0%,28%,132 µM,4%,5.8 µM and 9.2 µM,–,–,–,O=C1NCCN(c2ccccc2)N1,7 mg/kg
–,–,–,–,–,–,–,–,–,–,–,–,–,–,–,13 µM,12 µM,94 µM,O=C1CCN(c2ccccc2)N1 [PHENIDONE],–

# Reference: ChEMBL document CHEMBL1129426, “5-Lipoxygenase inhibitors: synthesis and structure-activity relationships of a series of 1-aryl-2H,4H-tetrahydro-1,2,4-triazin-3-ones” (J Med Chem, 1996)
